Test results from publication PMC6510378 (Clinical and Translational Science, 2019).

Legend:
[1] = SAD study plasma PK, single oral dose, healthy young subjects; assay type: in vivo, human; details: for Cmax / Tmax / AUC(0-inf) / half-life: human, plasma, po; for AUC(0-inf): AUCinf; for half-life: t½
How it was run: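 Healthy adults aged 18–55, randomized 6 active : 2 placebo per cohort, received a single fasted oral dose (1–60 mg) with 240 mL water. Serial blood was drawn predose to 72 h, plus 96 and 120 h in the 6, 30 and 60 mg cohorts. Plasma drug was measured by validated HPLC-MS/MS, with below-limit values set to zero. Dose proportionality used a power model on log-transformed dose.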

MAD study part 1 = assay type: in vivo, human
How it was run: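 Healthy young Japanese, young non-Japanese and elderly non-Japanese adults got a single oral dose (10, 20 or 50 mg) or placebo on day 1. After a 4-day washout, dosing was once daily on days 5–18. PK-day doses were taken with 240 mL water after a 10-hour fast, with no food for 4 h. Plasma drug was measured by validated HPLC-MS/MS. Values below the limit of quantification were set to zero.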

[2] = 3 mg, Median, single oral dose 3 mg, n=6
[3] = 3 mg, Min–max, single oral dose 3 mg, n=6
[4] = 6 mg, Mean (SD), single oral dose 6 mg, n=6
[5] = 6 mg, Median, single oral dose 6 mg, n=6
[6] = 6 mg, Min–max, single oral dose 6 mg, n=6
[7] = 10 mg, Mean (SD), single oral dose 10 mg, n=3
[8] = 10 mg, Median, single oral dose 10 mg, n=3
[9] = 10 mg, Min–max, single oral dose 10 mg, n=3
[10] = 10 mg, Median, single oral dose 10 mg, n=6
[11] = 10 mg, Min–max, single oral dose 10 mg, n=6
[12] = 30 mg, Mean (SD), single oral dose 30 mg, n=6
[13] = 30 mg, Median, single oral dose 30 mg, n=6
[14] = 30 mg, Min–max, single oral dose 30 mg, n=6
[15] = 60 mg, Mean (SD), single oral dose 60 mg, n=6
[16] = 60 mg, Median, single oral dose 60 mg, n=6
[17] = 60 mg, Min–max, single oral dose 60 mg, n=6
[18] = MAD part 1, day 1 single dose 10 mg, young Japanese, n=8
[19] = MAD part 1, day 1 single dose 20 mg, elderly non-Japanese, n=9
[20] = MAD part 1, day 1 single dose 20 mg, young Japanese, n=8
[21] = MAD part 1, day 1 single dose 20 mg, young non-Japanese, n=8
[22] = MAD part 1, day 1 single dose 50 mg, young Japanese, n=8
[23] = MAD part 1, day 1 single dose 50 mg, young non-Japanese, n=8
[24] = MAD part 1, day 18 multiple dose q.d. 14 days 10 mg, young Japanese, n=8
[25] = MAD part 1, day 18 multiple dose q.d. 14 days 20 mg, elderly non-Japanese, n=9
[26] = MAD part 1, day 18 multiple dose q.d. 14 days 20 mg, young Japanese, n=8
[27] = MAD part 1, day 18 multiple dose q.d. 14 days 20 mg, young non-Japanese, n=8
[28] = MAD part 1, day 18 multiple dose q.d. 14 days 50 mg, young Japanese, n=8
[29] = MAD part 1, day 18 multiple dose q.d. 14 days 50 mg, young non-Japanese, n=7

Cn1c(-c2ccc(C(N)=O)cc2F)nnc1C(C)(C)Oc1c(F)cc(Cl)cc1F [ASP3662]
Cmax ([1]; 1 mg, Mean (SD), single oral dose 1 mg, n=6): 0.0433 ng/mL
Cmax ([1]; 1 mg, Min–max, single oral dose 1 mg, n=6): < 0.14 ng/mL
Tmax ([1]; 1 mg, Median, single oral dose 1 mg, n=2): 0.75 h
Tmax ([1]; 1 mg, Min–max, single oral dose 1 mg, n=2): 0.5 to 1 h
Cmax ([1]; 3 mg, Mean (SD), single oral dose 3 mg, n=6): 3.54 ng/mL
Cmax [1, 2]: 1.6 ng/mL
Cmax [1, 3]: 0.38 to 9.24 ng/mL
Tmax [1, 2]: 2.5 h
Tmax [1, 3]: 1 to 4.02 h
AUC(0-inf) [1, 4]: 405 ng·h/mL
AUC(0-inf) [1, 5]: 410 ng·h/mL
AUC(0-inf) [1, 6]: 169 to 660 ng·h/mL
Cmax [1, 4]: 28 ng/mL
Cmax [1, 5]: 30.5 ng/mL
Cmax [1, 6]: 10.8 to 43.7 ng/mL
Tmax [1, 5]: 1.75 h
Tmax [1, 6]: 1 to 4 h
half-life [1, 4]: 37.7 h
half-life [1, 5]: 37.9 h
half-life [1, 6]: 28.5 to 46.3 h
AUC(0-inf) [1, 7]: 858 ng·h/mL
AUC(0-inf) [1, 8]: 953 ng·h/mL
AUC(0-inf) [1, 9]: 620 to 1000 ng·h/mL
Cmax ([1]; 10 mg, Mean (SD), single oral dose 10 mg, n=6): 64 ng/mL
Cmax [1, 10]: 60.9 ng/mL
Cmax [1, 11]: 49 to 93.6 ng/mL
Tmax [1, 10]: 1.75 h
Tmax [1, 11]: 1 to 6 h
half-life [1, 7]: 19.5 h
half-life [1, 8]: 21.9 h
half-life [1, 9]: 13.7 to 23 h
AUC(0-inf) [1, 12]: 3620 ng·h/mL
AUC(0-inf) [1, 13]: 3370 ng·h/mL
AUC(0-inf) [1, 14]: 1630 to 6770 ng·h/mL
Cmax [1, 12]: 258 ng/mL
Cmax [1, 13]: 239 ng/mL
Cmax [1, 14]: 151 to 386 ng/mL
Tmax [1, 13]: 3.5 h
Tmax [1, 14]: 1.5 to 4 h
half-life [1, 12]: 17.6 h
half-life [1, 13]: 17.4 h
half-life [1, 14]: 14.5 to 20.2 h
AUC(0-inf) [1, 15]: 8190 ng·h/mL
AUC(0-inf) [1, 16]: 8460 ng·h/mL
AUC(0-inf) [1, 17]: 5440 to 12500 ng·h/mL
Cmax [1, 15]: 595 ng/mL
Cmax [1, 16]: 566 ng/mL
Cmax [1, 17]: 439 to 865 ng/mL
Tmax [1, 16]: 3.5 h
Tmax [1, 17]: 2 to 4 h
half-life [1, 15]: 14.8 h
half-life [1, 16]: 14.6 h
half-life [1, 17]: 13.1 to 17.3 h
CL/F, Mean (SD) ([1]; single oral dose 6 mg, n=6): 18.38 (9.909) L/hour
CL/F, Median ([1]; single oral dose 6 mg, n=6): 15.62 L/h
CL/F, Min–max ([1]; single oral dose 6 mg, n=6): 9.09 to 35.4 L/h
CL/F, Mean (SD) ([1]; single oral dose 10 mg, n=3): 12.20 (3.403) L/hour
CL/F, Median ([1]; single oral dose 10 mg, n=3): 10.49 L/h
CL/F, Min–max ([1]; single oral dose 10 mg, n=3): 9.99 to 16.1 L/h
CL/F, Mean (SD) ([1]; single oral dose 30 mg, n=6): 10.05 (4.856) L/hour
CL/F, Median ([1]; single oral dose 30 mg, n=6): 9.012 L/h
CL/F, Min–max ([1]; single oral dose 30 mg, n=6): 4.43 to 18.4 L/h
CL/F, Mean (SD) ([1]; single oral dose 60 mg, n=6): 7.933 (2.407) L/hour
CL/F, Median ([1]; single oral dose 60 mg, n=6): 7.091 L/h
CL/F, Min–max ([1]; single oral dose 60 mg, n=6): 4.81 to 11.0 L/h
CL/F, Mean (SD) (MAD study part 1; [18]): 9.254 (4.086) L/hour
CL/F, Median (MAD study part 1; [18]): 7.651 L/h
CL/F, Min–max (MAD study part 1; [18]): 5.05 to 15.3 L/h
CL/F, Mean (SD) (MAD study part 1; [19]): 6.99 (2.152) L/hour
CL/F, Median (MAD study part 1; [19]): 6.567 L/h
CL/F, Min–max (MAD study part 1; [19]): 3.8 to 10.4 L/h
CL/F, Mean (SD) (MAD study part 1; [20]): 9.993 (2.926) L/hour
CL/F, Median (MAD study part 1; [20]): 9.182 L/h
CL/F, Min–max (MAD study part 1; [20]): 6.03 to 15.0 L/h
CL/F, Mean (SD) (MAD study part 1; [21]): 7.412 (2.61) L/hour
CL/F, Median (MAD study part 1; [21]): 7.279 L/h
CL/F, Min–max (MAD study part 1; [21]): 4.33 to 11.7 L/h
CL/F, Mean (SD) (MAD study part 1; [22]): 6.758 (1.787) L/hour
CL/F, Median (MAD study part 1; [22]): 6.240 L/h
CL/F, Min–max (MAD study part 1; [22]): 4.30 to 9.40 L/h
CL/F, Mean (SD) (MAD study part 1; [23]): 7.005 (2.789) L/hour
CL/F, Median (MAD study part 1; [23]): 7.259 L/h
CL/F, Min–max (MAD study part 1; [23]): 2.53 to 10.1 L/h
CL/F, Mean (SD) (MAD study part 1; [24]): 6.07 (2.591) L/hour
CL/F, Median (MAD study part 1; [24]): 5.708 L/h
CL/F, Min–max (MAD study part 1; [24]): 3.02 to 9.87 L/h
Ctrough, Mean (SD) (MAD study part 1; [24]): 37.65 (30.42) ng/mL
Ctrough, Median (MAD study part 1; [24]): 24.76 ng/mL
Ctrough, Min–max (MAD study part 1; [24]): 13.5 to 84.0 ng/mL
CL/F, Mean (SD) (MAD study part 1; [25]): 5.675 (1.649) L/hour
CL/F, Median (MAD study part 1; [25]): 5.675 L/h
CL/F, Min–max (MAD study part 1; [25]): 2.81 to 8.51 L/h
Ctrough, Mean (SD) (MAD study part 1; [25]): 63.58 (49.38) ng/mL
Ctrough, Median (MAD study part 1; [25]): 52.25 ng/mL
Ctrough, Min–max (MAD study part 1; [25]): 26.1 to 184 ng/mL
CL/F, Mean (SD) (MAD study part 1; [26]): 8.322 (2.562) L/hour
CL/F, Median (MAD study part 1; [26]): 8.117 L/h
CL/F, Min–max (MAD study part 1; [26]): 4.47 to 13.5 L/h
Ctrough, Mean (SD) (MAD study part 1; [26]): 34.01 (24.86) ng/mL
Ctrough, Median (MAD study part 1; [26]): 26.35 ng/mL
Ctrough, Min–max (MAD study part 1; [26]): 13.7 to 92.1 ng/mL
CL/F, Mean (SD) (MAD study part 1; [27]): 6.487 (2.372) L/hour
CL/F, Median (MAD study part 1; [27]): 6.473 L/h
CL/F, Min–max (MAD study part 1; [27]): 3.64 to 10.3 L/h
Ctrough, Mean (SD) (MAD study part 1; [27]): 58.68 (40.91) ng/mL
Ctrough, Median (MAD study part 1; [27]): 42.71 ng/mL
Ctrough, Min–max (MAD study part 1; [27]): 19.9 to 132 ng/mL
CL/F, Mean (SD) (MAD study part 1; [28]): 10.46 (12.75) L/hour
CL/F, Median (MAD study part 1; [28]): 6.58 L/h
CL/F, Min–max (MAD study part 1; [28]): 3.80 to 41.8 L/h
Ctrough, Mean (SD) (MAD study part 1; [28]): 115.3 (59.73) ng/mL
Ctrough, Median (MAD study part 1; [28]): 103.3 ng/mL
Ctrough, Min–max (MAD study part 1; [28]): 21.0 to 223 ng/mL
CL/F, Mean (SD) (MAD study part 1; [29]): 5.507 (2.275) L/hour
CL/F, Median (MAD study part 1; [29]): 5.607 L/h
CL/F, Min–max (MAD study part 1; [29]): 1.86 to 8.76 L/h
Ctrough, Mean (SD) (MAD study part 1; [29]): 261.3 (267.1) ng/mL
Ctrough, Median (MAD study part 1; [29]): 175.2 ng/mL
Ctrough, Min–max (MAD study part 1; [29]): 60.4 to 841 ng/mL
